Assay [1] concerns the target T1, Sex hormone-binding globulin (Homo sapiens, UniProt P04278).
T1 sequence (P04278 whole entry): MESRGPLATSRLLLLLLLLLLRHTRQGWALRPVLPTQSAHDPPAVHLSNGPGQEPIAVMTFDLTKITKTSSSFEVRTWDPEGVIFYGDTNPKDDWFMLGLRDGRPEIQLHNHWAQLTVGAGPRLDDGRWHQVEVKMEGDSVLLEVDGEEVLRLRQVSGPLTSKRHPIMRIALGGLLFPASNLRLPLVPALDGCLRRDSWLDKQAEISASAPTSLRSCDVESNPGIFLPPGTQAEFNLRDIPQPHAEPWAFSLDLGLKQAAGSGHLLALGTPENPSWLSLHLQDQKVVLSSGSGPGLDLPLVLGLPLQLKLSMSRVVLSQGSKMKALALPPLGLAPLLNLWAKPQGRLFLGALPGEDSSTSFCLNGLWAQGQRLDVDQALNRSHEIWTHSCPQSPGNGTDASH
The assay can be described thus: Binding affinity to SHBG.

Another assay deals with T2, Cytochrome P450 1A2 (Homo sapiens, UniProt P05177).
T2 sequence (P05177 whole entry): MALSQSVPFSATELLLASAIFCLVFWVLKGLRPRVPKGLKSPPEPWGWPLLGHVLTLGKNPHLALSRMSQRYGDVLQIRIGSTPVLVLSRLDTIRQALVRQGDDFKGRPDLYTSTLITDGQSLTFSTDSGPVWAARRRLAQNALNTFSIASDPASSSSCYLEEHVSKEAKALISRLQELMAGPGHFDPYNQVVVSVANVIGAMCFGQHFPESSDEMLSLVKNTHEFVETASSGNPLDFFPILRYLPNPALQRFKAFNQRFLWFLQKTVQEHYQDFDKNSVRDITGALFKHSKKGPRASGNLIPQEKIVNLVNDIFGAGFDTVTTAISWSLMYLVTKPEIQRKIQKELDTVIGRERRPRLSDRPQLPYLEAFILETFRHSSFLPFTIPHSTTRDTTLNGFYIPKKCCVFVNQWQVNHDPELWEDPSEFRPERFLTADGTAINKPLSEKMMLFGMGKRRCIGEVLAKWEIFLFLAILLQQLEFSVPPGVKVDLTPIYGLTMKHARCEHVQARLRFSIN
The assay can be described thus: Inhibition of CYP1A2. In kind it is ADME.

Assay [2] relates to Rattus norvegicus. The assay can be described thus: Stimulation of ventral prostate tissue weight in Sprague-Dawley rat at 1 mg/kg, po after 14 days. In kind it is functional, Prostate gland. An outline of the steps: (§1)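 Mature male rats were castrated two weeks before treatment. Compound was given […] once daily for two weeks, then levator ani muscle and ventral prostate were weighed. Weights are expressed as percent of a sham-operated, vehicle-treated intact control group, ±SEM.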

A further assay addresses Cytochrome P450 2D6 (Homo sapiens, UniProt P10635). The assay can be described thus: Inhibition of CYP2D6. Format: ADME.
In assay [3] the test system is Rattus norvegicus. The assay can be described thus: Stimulation of levator ani muscle weight in Sprague-Dawley rat at 1 mg/kg, po after 14 days. In kind it is functional. In outline:
as §1

Assay [4] can be described thus: Binding affinity to progesterone receptor. Set-up: species or system Homo sapiens.
In a further assay the target is Estrogen receptor (Homo sapiens, UniProt P03372). The assay can be described thus: Binding affinity to ERalpha.
The next assay concerns the target T3, Androgen receptor (Homo sapiens, UniProt P10275).
T3 sequence (P10275 whole entry): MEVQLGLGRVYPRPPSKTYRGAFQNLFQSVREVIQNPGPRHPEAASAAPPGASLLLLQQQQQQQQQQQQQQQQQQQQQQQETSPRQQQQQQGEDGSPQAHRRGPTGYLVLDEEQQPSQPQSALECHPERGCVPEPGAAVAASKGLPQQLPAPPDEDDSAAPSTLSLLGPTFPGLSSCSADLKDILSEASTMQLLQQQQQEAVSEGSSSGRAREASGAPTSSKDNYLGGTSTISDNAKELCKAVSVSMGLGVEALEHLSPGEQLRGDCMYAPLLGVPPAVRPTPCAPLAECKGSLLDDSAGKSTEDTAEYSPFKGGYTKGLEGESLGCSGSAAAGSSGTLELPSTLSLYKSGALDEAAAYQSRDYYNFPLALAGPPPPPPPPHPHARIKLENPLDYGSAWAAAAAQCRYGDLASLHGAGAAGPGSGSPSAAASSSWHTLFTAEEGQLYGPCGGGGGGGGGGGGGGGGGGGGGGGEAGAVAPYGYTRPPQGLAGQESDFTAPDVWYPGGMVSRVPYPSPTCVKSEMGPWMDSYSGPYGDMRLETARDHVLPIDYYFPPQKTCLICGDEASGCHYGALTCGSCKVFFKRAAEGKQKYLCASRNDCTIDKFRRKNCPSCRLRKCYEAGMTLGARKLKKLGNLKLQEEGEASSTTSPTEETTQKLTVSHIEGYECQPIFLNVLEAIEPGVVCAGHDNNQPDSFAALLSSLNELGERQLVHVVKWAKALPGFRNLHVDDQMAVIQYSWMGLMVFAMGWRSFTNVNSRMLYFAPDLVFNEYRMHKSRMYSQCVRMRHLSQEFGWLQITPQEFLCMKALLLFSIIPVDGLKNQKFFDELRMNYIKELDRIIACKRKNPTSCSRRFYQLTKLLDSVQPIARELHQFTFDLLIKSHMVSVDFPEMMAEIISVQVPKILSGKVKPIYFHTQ
The assay can be described thus: Displacement of [3H]DHT from androgen receptor expressed in MDA-MB-453 cells. In kind it is cell-based. On the technique in general: Displacement assays read how much labelled ligand stays bound in the presence of the test substance.

The structures appear in SMILES notation. Where only a bound is given, the exact number is not on record here.

The source of these data is ChEMBL document CHEMBL1145402, “Discovery of potent and muscle selective androgen receptor modulators through scaffold modifications” (J Med Chem, 2007).

Cytochrome P450 2D6, sequence (P10635 whole entry): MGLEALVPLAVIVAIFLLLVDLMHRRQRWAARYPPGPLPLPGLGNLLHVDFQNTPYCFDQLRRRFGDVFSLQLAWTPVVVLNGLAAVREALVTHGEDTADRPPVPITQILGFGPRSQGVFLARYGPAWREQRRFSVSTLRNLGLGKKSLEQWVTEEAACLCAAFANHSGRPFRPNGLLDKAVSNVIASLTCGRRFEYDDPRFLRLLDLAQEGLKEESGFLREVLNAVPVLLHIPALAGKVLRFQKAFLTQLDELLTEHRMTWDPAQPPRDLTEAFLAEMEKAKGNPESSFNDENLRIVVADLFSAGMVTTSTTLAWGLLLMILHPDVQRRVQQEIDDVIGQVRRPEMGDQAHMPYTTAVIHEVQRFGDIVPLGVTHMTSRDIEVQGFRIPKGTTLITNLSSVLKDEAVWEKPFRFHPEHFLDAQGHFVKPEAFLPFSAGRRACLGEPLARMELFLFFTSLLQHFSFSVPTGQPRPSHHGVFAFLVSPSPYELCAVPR
Estrogen receptor, sequence (P03372 whole entry, looked up): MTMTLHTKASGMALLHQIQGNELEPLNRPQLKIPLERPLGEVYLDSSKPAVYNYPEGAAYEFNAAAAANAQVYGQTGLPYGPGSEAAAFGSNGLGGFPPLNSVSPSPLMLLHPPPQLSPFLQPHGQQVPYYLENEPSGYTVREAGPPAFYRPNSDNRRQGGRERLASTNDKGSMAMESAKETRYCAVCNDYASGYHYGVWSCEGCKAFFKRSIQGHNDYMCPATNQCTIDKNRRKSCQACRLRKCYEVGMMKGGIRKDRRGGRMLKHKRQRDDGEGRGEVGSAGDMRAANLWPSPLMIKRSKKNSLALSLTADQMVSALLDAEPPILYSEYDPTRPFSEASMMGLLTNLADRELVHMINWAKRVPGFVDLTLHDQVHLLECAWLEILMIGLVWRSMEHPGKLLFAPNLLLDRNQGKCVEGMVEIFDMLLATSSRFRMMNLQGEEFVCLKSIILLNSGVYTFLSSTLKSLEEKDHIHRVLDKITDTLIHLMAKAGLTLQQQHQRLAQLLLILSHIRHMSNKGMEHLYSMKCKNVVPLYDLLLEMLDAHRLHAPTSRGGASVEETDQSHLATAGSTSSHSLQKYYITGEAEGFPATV

As to `CC[C@H]1[C@@H]2[C@@H](O)CCN2C(=O)N1c1ccc(C#N)c(Cl)c1C`, the Ki (as a rule, the dissociation constant of the complex between target and ligand, obtained from inhibition or displacement) was above 100 µM in assay [1], above 10 µM in assay [4], above 10 µM at Estrogen receptor and 0.0009 µM at Androgen receptor. For the same molecule, the IC50 at Cytochrome P450 1A2 and at Cytochrome P450 2D6 was above 40 µM throughout. Besides, the results for the Activity in the assay with Rattus norvegicus [2] and with Rattus norvegicus [3] were 24% and 101%, respectively.
